# According to ChEMBL document CHEMBL1142174, “Pyrazinoic acid and its n-propyl ester inhibit fatty acid synthase type I in replicating tubercle bacilli” (2007):
# Experiments:
# [1] = test system: Mycobacterium tuberculosis variant bovis BCG; experiment: Inhibition of fatty acid synthase 1 in Mycobacterium bovis BCG assessed as incorporation of [1-14C]acetate in C16 biosynthesis at 1500 ug/ml at pH 6.8
# In short: (§1)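 M. bovis BCG was exposed to drug in medium at pH 6 or 6.8, then labelled with [1-14C]acetate. Extracted fatty acids were analysed by HPLC for 14C-labelled C16.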
# [2] = test system: Mycobacterium tuberculosis variant bovis BCG; experiment: Inhibition of fatty acid synthase 1 in Mycobacterium bovis BCG assessed as incorporation of [1-14C]acetate in C16 biosynthesis at 1500 ug/ml at pH 6.0; in short: as §1
structure (smiles),measurement,setting,value
O=C(O)c1cnccn1 [PYRAZINOIC ACID],inhibition,[1],30%
same,inhibition,[2],97%
